Measurements from different studies.
Compare with care: the assays were run in different laboratories.
Target: Serine/threonine-protein kinase PAK 2 (PAK2, Homo sapiens, UniProt Q13177)

Structure (SMILES)	observed	mode	technique	tested at	quantity	value
O=C(Nc1cnn(-c2csc(C(=O)NC3COC3)c2)c1)Nc1c(F)cccc1Cl	enzyme activity	inhibitor	–	5 µM	remaining activity	95.3%
CC(C)CC(=O)N1CCc2nc(-c3ccc(Br)cc3)nc(N(C)Cc3ccccc3)c2C1	cell-free assay	–	competition with immobilised ligand	0.1 µM	remaining binding	100%
Oc1cccc(-c2nc(N3CCOCC3)c3oc4ncccc4c3n2)c1	enzyme activity	inhibitor	–	10 µM	remaining activity	106%
CCCS(=O)(=O)Nc1ccc(F)c(C(=O)c2c[nH]c3ncc(-c4ccc(Cl)cc4)cc23)c1F	enzyme activity	inhibitor	–	1 µM	inhibition	< 10%
O=C(Nc1cnc(Oc2ccc(F)cc2)nc1)N1CCc2ncccc2[C@@H]1c1ccc(F)cc1	cell-free assay	–	competition with immobilised ligand	1 µM	remaining binding	59%
Cc1ccc(Nc2nccc(N(C)c3ccc4c(C)n(C)nc4c3)n2)cc1S(N)(=O)=O	enzyme activity	inhibitor	–	10 µM	inhibition	24%
O=C1CCc2cc(Nc3cc(OC4CCOCC4)c([N+](=O)[O-])cc3Cl)ccc2N1	cell-free assay	–	competition with immobilised ligand	1 µM	remaining binding	96%
CS(=O)(=O)Nc1cccc(-c2csc(NC(=O)CSc3nc4nccnc4c(=O)n3CCc3ccccc3)n2)c1	enzyme activity	inhibitor	–	10 µM	inhibition	3%
CNc1cccc2cc(C(=O)Nc3ccc(C(=O)O)cc3)c(=O)[nH]c12	enzyme activity	inhibitor	–	10 µM	inhibition	20%
Cc1cnc(NC2CCOCC2)nc1-n1cnc(C(=O)NC(CN)c2cc(F)cc(Cl)c2)c1 (centres unmarked)	enzyme activity	inhibitor	radiometric	1 µM	remaining activity	77%
O=S(=O)(NC1CCC(c2cc(F)ccc2F)(S(=O)(=O)c2ccc(Cl)cc2)CC1)C(F)(F)F (centres unmarked)	cell-free assay	–	competition with immobilised ligand	1 µM	remaining binding	100%
Cc1ccc(C(=O)NCc2ccsc2)cc1C#Cc1cn(C(C)C)c2ncnc(N)c12	enzyme activity	inhibitor	–	1 µM	activity vs control	79%
CNCc1ccc(-c2cc(-c3nc(-c4ccc(S(=O)(=O)C(C)C)cc4)cnc3N)on2)cc1	enzyme activity	inhibitor	–	0.4 µM	inhibition	7%
N#CCCc1ccc2c(c1)-c1[nH]c3ccc([N+](=O)[O-])cc3c1CC(=O)N2	cell-free assay	–	–	0.5 µM	remaining signal	55.6%
CC(C)(O)c1cncc(-c2nc3ccc(F)cc3n2C2CC2)c1	cell-free assay	–	competition with immobilised ligand	1 µM	remaining binding	100%
COc1cc(Nc2cnc(C#N)c(O[C@H](C)CN(C)C)n2)ncc1-c1cnn(C)c1	enzyme activity	inhibitor	radiometric	10 µM	remaining activity	70%

Structure (SMILES)	observed	mode	technique	tested at	quantity	value
Cc1c(NC(=O)c2cc(C(N)=O)nc3cc(F)ccc23)c(C(F)(F)F)nn1Cc1ccc(C#N)cc1	cell-free assay	–	competition with immobilised ligand	1 µM	remaining binding	88%
COc1cc(/C=C/C(=O)CC(=O)/C=C/c2ccc(O)c(OC)c2)ccc1O	enzyme activity	inhibitor	–	1 µM	activity vs control	84%
Cc1cc(NC(=O)c2cccc3cc(-c4cccc5[nH]nc(N)c45)ccc23)ccc1F	enzyme activity	inhibitor	–	0.1 µM	activity vs control	98%
Clc1ccc(Nc2nnc(Cc3ccncc3)c3ccccc23)cc1	cell-free assay	–	–	0.5 µM	remaining signal	101%
CCN(CC)CCNC(=O)c1c(C)[nH]c(/C=C2\C(=O)Nc3ccc(F)cc32)c1C	enzyme activity	inhibitor	–	10 µM	inhibition	8%
COc1cc2ncnc(Nc3ccc(F)c(Cl)c3)c2cc1OCCCN1CCOCC1	cell-free assay	–	–	0.5 µM	remaining signal	100%
CS(=O)(=O)N1CCCC(NC(=O)[C@H](CCC2CCCCC2)NC(=O)c2ccc(CNC(=O)c3cnc4ccccn34)cc2)C1 (some centres unmarked)	cell-free assay	–	competition with immobilised ligand	0.1 µM	remaining binding	93%
O=C(Nc1cnn(-c2csc(C(=O)NC3COC3)c2)c1)Nc1ccccc1Cl	enzyme activity	inhibitor	–	5 µM	remaining activity	90.1%
COc1cc2ncnc(Nc3ccc(Oc4ccccc4)cc3C)c2cc1OC	enzyme activity	inhibitor	–	1 µM	inhibition	2%
FC(F)(F)Oc1cccc(-c2cnc3ccc(-c4ccncc4)nn23)c1	enzyme activity	inhibitor	radiometric	1 µM	activity vs control	95%
CCOc1cc(-c2nncn2C)ccc1Nc1ncc2cc(C)nc(NCC(C)(C)C)c2n1	enzyme activity	inhibitor	FRET	1 µM	inhibition	< 15%
Cc1noc([C@H]2C[C@@H](c3ccc(C(F)(F)F)cc3)CN(C(=O)N3CCS(=O)(=O)C3)C2)n1	cell-free assay	–	competition with immobilised ligand	1 µM	remaining binding	87%
C#Cc1cccc(Nc2ncnc3cc(OCCOC)c(OCCOC)cc23)c1	cell-free assay	–	–	0.5 µM	remaining signal	99.1%
CC(C)(C)c1nc2c(s1)c1nc(N)ncc1c1ccc(NS(=O)(=O)c3c(F)cccc3F)c(F)c12	enzyme activity	inhibitor	radiometric	1 µM	remaining activity	102%
CSc1nc(C)c(-c2ccnc(Nc3ccc(N4CCOCC4)cc3)c2)[nH]1	enzyme activity	inhibitor	–	10 µM	inhibition	1.4%
Nc1ncnc2occ(-c3ccc(NC(=O)Nc4cc(C(F)(F)F)ccc4F)cc3)c12	cell-free assay	inhibitor	–	20 µM	remaining signal	60%
